How the values were obtained:
Format in all cases: functional
Settings in all cases: Homo sapiens
[1] = test system: CCRF-CEM; assay: Tested in vitro for cytotoxicity in CCRF-CEM cell lines
Outline: (§1)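 Compounds dissolved in DMSO, then diluted 500-fold into aqueous medium. The resulting aqueous solutions or suspensions were added to the cultured human tumour cell lines, and the cells were exposed for 48 h. Growth was read colorimetrically in one of two ways: a metabolic assay in which viable cells reduce a tetrazolium salt to a formazan dye, or a protein stain for total cellular protein.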

[2] = test system: IGROV-1; assay: Tested in vitro for cytotoxicity in IGROV1 cell lines; outline: as §1
[3] = test system: CAKI-1; assay: Tested in vitro for cytotoxicity in CAKI-1 cell lines; outline: as §1
[4] = test system: COLO 205; assay: Tested in vitro for cytotoxicity in COLO 205 cell lines; outline: as §1
[5] = test system: A549; assay: Tested in vitro for cytotoxicity in A549/ATCC cell lines; outline: as §1
[6] = test system: DMS-114; assay: Tested in vitro for cytotoxicity in DMS114 cell lines; outline: as §1
[7] = test system: SF-268; assay: Tested in vitro for cytotoxicity in SF-268 cell lines; outline: as §1
[8] = test system: Malme-3M; assay: Tested in vitro for cytotoxicity in MALME-3M; outline: as §1

Cc1c2cc[n+](C[S+](C)[O-])cc2c(C)c2c1[nH]c1ccccc12 (stereo not drawn)
GI50 [1]: 40.6 µM | GI50 [2]: 29.5 µM | GI50 [3]: 35.8 µM | GI50 [4]: 31 µM | GI50 [5]: 71 µM | GI50 [6]: 6.6 µM | GI50 [7]: 2.46 µM

COC(=O)C[n+]1ccc2c(C)c3[nH]c4ccccc4c3c(C)c2c1
GI50 [1]: > 100 µM | GI50 [2]: > 100 µM | GI50 [8]: > 100 µM | GI50 [4]: > 100 µM | GI50 [5]: > 100 µM | GI50 [6]: > 100 µM | GI50 [7]: 12.8 µM

COCN1C=Cc2c(c(C)c3c([nH]c4ccccc43)c2C)C1
GI50 [1]: 4.98 µM | GI50 [2]: 5.88 µM | GI50 [8]: 8.87 µM | GI50 [3]: 11.1 µM | GI50 [4]: 8.68 µM | GI50 [5]: 5.06 µM | GI50 [6]: 10.4 µM | GI50 [7]: 8.02 µM

Cc1c2cc[n+](CC(=O)O)cc2c(C)c2c1[nH]c1ccccc12
GI50 [1]: > 100 µM | GI50 [2]: > 100 µM | GI50 [8]: 26.3 µM | GI50 [4]: > 100 µM | GI50 [5]: 77.3 µM | GI50 [6]: 76.8 µM | GI50 [7]: 97.1 µM

COC[n+]1ccc2c(C)c3[nH]c4ccccc4c3c(C)c2c1
GI50 [1]: 14.6 µM | GI50 [2]: 9.2 µM | GI50 [8]: 0.647 µM | GI50 [3]: 19.2 µM | GI50 [4]: 4.7 µM | GI50 [5]: 1.79 µM | GI50 [6]: 2.28 µM | GI50 [7]: 0.679 µM

COC[n+]1ccc2c(C)c3[nH]c4ccc(OC)cc4c3c(C)c2c1
GI50 [1]: 6.86 µM | GI50 [2]: 27.8 µM | GI50 [8]: 1.92 µM | GI50 [3]: 20.2 µM | GI50 [4]: 2.68 µM | GI50 [5]: 13.7 µM | GI50 [6]: 1.32 µM | GI50 [7]: 0.818 µM

Cc1ccc2[nH]c3c(C)c4c(c(C)c3c2c1)CN(C)C=C4
GI50 [1]: 2.34 µM | GI50 [2]: 0.774 µM | GI50 [8]: 1.72 µM | GI50 [3]: 1.21 µM | GI50 [4]: 0.306 µM | GI50 [5]: 0.38 µM | GI50 [6]: 0.438 µM | GI50 [7]: 0.395 µM

COc1ccc2[nH]c3c(C)c4c(c(C)c3c2c1)CN(C)C=C4C=O
GI50 [1]: 60.4 µM | GI50 [2]: 31.2 µM | GI50 [8]: 40 µM | GI50 [3]: 73.2 µM | GI50 [4]: 16.2 µM | GI50 [5]: 75.7 µM | GI50 [6]: 2.5 µM | GI50 [7]: 1.12 µM

CC(=O)O[C@@H]1[C@@H](OC(C)=O)[C@@H](N2C=Cc3c(c(C)c4c([nH]c5ccccc54)c3C)C2)OC[C@@H]1OC(C)=O
GI50 [1]: 29 µM | GI50 [2]: 24.1 µM | GI50 [8]: 30.2 µM | GI50 [3]: > 100 µM | GI50 [4]: 36.7 µM | GI50 [5]: 64 µM | GI50 [6]: 15.6 µM | GI50 [7]: 31 µM

CSC[n+]1ccc2c(C)c3[nH]c4ccccc4c3c(C)c2c1
GI50 [1]: 5.02 µM | GI50 [2]: 18.2 µM | GI50 [8]: 1.99 µM | GI50 [3]: 19.6 µM | GI50 [4]: 2.48 µM | GI50 [5]: 5.23 µM | GI50 [6]: 2.67 µM | GI50 [7]: 0.726 µM

Cc1c2cc[n+](CC#N)cc2c(C)c2c1[nH]c1ccccc12
GI50 [1]: 100 µM | GI50 [2]: 35.6 µM | GI50 [8]: 27.2 µM | GI50 [3]: > 100 µM | GI50 [4]: 34.6 µM | GI50 [5]: 97.5 µM | GI50 [6]: 44.7 µM | GI50 [7]: 13 µM

Cc1c2ccncc2c(C)c2c1[nH]c1ccccc12 [ELLIPTECINE]
GI50 [1]: 0.415 µM | GI50 [2]: 0.862 µM | GI50 [8]: 2.52 µM | GI50 [3]: 1.01 µM | GI50 [4]: 0.588 µM | GI50 [5]: 0.41 µM | GI50 [6]: 0.552 µM | GI50 [7]: 0.816 µM

— ChEMBL document CHEMBL1127574, “Design and synthesis of ellipticinium salts and 1,2-dihydroellipticines with high selectivities against human CNS cancers in vitro” (1994)
